# Data taken from ChEMBL document CHEMBL1152933, “Synthesis and evaluation of novel 7-azaindazolyl-indolyl-maleimide derivatives as antitumor agents and protein kinase C inhibitors” (Bioorg Med Chem, 2009).
# Active and inactive are the calls of the source. No cut-off for these calls is given here.
# Legend:
# [1] = Antiproliferative activity against human ECA109 cells after 48 hrs by MTT assay; format: functional, cell-based; details: ECa-109, 48 h
# Procedure, shortened: (§1)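 MTT assay after 48 h incubation with compound. MTT (5.0 mg/mL stock in RPMI-1640) was added and incubated a further 4 h at 37 °C. Formazan was dissolved in DMSO and absorbance read at 570 nm. IC50 is the concentration giving 50% decrease in cell growth, computed from dose-effect analysis. Triplicate wells, three independent experiments, values are means.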
# [2] = Inhibition of PKC by […] assay
# Procedure, shortened: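 Recombinant PKC was incubated with reaction mixture containing a fluorescent PepTag PKC-specific peptide substrate at 30 °C for 30 min, then stopped by boiling. Phosphorylated (−1) and nonphosphorylated (+1) peptide were separated on 0.8% agarose in 50 mM Tris-HCl pH 8.0 at 100 V for 15 min and visualized under UV. IC50 values are means of three experiments.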
# KB [3] = assay: Antiproliferative activity against human KB cells after 48 hrs by MTT assay; format: functional, cell-based; procedure, shortened: as §1
# K562 = assay: Antiproliferative activity against human K562 cells after 48 hrs by MTT assay; format: functional, cell-based; details: K562, 48 h; procedure, shortened: as §1
# A549 = assay: Antiproliferative activity against human A549 cells after 48 hrs by MTT assay; format: functional, cell-based; details: A549, 48 h; procedure, shortened: as §1
# SMMC-7721 = assay: Antiproliferative activity against human SMMC7721 cells after 48 hrs by MTT assay; format: functional, cell-based; details: SMMC-7721, 48 h; procedure, shortened: as §1
# KB [4] = assay: Antiproliferative activity against human KB cells at 10 uM after 48 hrs by MTT assay; format: functional, cell-based
# KB [5] = assay: Induction of apoptosis in human KB cells assessed as increase in caspase 3/7 activity at 10 uM after 48 hrs; format: functional, cell-based
# Procedure, shortened: (§2)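 KB cells were cultured 48 h with 10 or 20 µM, then caspase-3/7 activity was measured with a Caspase-Glo 3/7 kit per the kit protocol and compared with control cells.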
# KB [6] = assay: Induction of apoptosis in human KB cells assessed as increase in Bax/Bcl-2 ratio at 20 uM after 48 hrs by Western blotting; format: functional, cell-based
# Procedure, shortened: (§3)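 KB cells were treated 48 h with 10 or 20 µM, then lysed in NaCl/Tris pH 8.0/EGTA/EDTA/NaF/β-glycerophosphate/Triton/NP-40/PMSF buffer. Protein was quantified by BCA. Equal protein was run on 10–12% Tris-glycine gels and blotted. Blots were probed for JNK, Bax, Bcl-2, procaspase-9, procaspase-3 and tubulin, with HRP secondary and ECL detection. Bax/Bcl-2 ratio was derived from the blots.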
# KB [7] = assay: Induction of apoptosis in human KB cells assessed as decrease in BCL-2 expression at 20 uM after 48 hrs by Western blotting; format: functional, cell-based; procedure, shortened: as §3
# KB [8] = assay: Induction of apoptosis in human KB cells assessed as decrease in procaspase-3 expression at 20 uM after 48 hrs by Western blotting; format: functional, cell-based; procedure, shortened: as §3
# KB [9] = assay: Induction of apoptosis in human KB cells assessed as decrease in procaspase-9 expression at 20 uM after 48 hrs by Western blotting; format: functional, cell-based; procedure, shortened: as §3
# KB [10] = assay: Induction of apoptosis in human KB cells assessed as DNA fragmentation at 20 uM after 48 hrs by agarose gel electrophoresis; format: functional, cell-based
# Procedure, shortened: (§4)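 KB cells were treated 48 h with 10 or 20 µM, then lysed in EDTA/Tris pH 8.0/SDS/proteinase K buffer at 37 °C for 12 h, followed by RNase 1 h at 37 °C. DNA was phenol/chloroform extracted and ethanol precipitated, then run on 1.5% agarose gel with ethidium bromide and photographed for laddering.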
# KB [11] = assay: Induction of apoptosis in human KB cells assessed as increase in JNK expression at 20 uM after 48 hrs by Western blotting; format: functional, cell-based; procedure, shortened: as §3
# KB [12] = assay: Induction of apoptosis in human KB cells assessed as increase in caspase 3/7 activity at 20 uM after 48 hrs; format: functional, cell-based; procedure, shortened: as §2
# KB [13] = assay: Induction of apoptosis in human KB cells assessed as DNA fragmentation at 10 uM after 48 hrs by agarose gel electrophoresis; format: functional, cell-based; procedure, shortened: as §4
# KB [14] = assay: Antiproliferative activity against human KB cells at 20 uM after 48 hrs by light microscopy
Compound,IC50 [1] [µM],IC50 [2] [µM],IC50 (KB [3]) [µM],IC50 (K562) [µM],IC50 (A549) [µM],IC50 (SMMC-7721) [µM],Activity (KB [4]),Activity (KB [5]),Activity (KB [6]),Activity (KB [7]),Activity (KB [8]),Activity (KB [9]),Activity (KB [10]),Activity (KB [11]),Activity (KB [12]),Activity (KB [13]),Activity (KB [14])
Cn1cc(C2=C(c3n[nH]c4ncccc34)C(=O)NC2=O)c2ccccc21,46.1,> 10,62,> 100,> 100,> 100,,,,,,,,,,,
Cn1cc(C2=C(c3nn(CCn4ccnc4)c4ncccc34)C(=O)NC2=O)c2ccccc21,> 100,9.1,> 100,> 100,> 100,> 100,,,,,,,,,,,
Cn1cc(C2=C(c3nn(CCCn4cccc4)c4ncccc34)C(=O)N(c3ccccc3)C2=O)c2ccccc21,> 100,> 10,> 100,36.6,> 100,> 100,,,,,,,,,,,
CN(C)CCCn1nc(C2=C(c3cn(C)c4ccccc34)C(=O)NC2=O)c2cccnc21,> 100,0.72,> 100,50.4,> 100,> 100,,,,,,,,,,,
Cn1cc(C2=C(c3n[nH]c4ncccc34)C(=O)N(c3ccccc3)C2=O)c2ccccc21,> 100,> 10,> 100,3.26,> 100,> 100,,,,,,,,,,,
Cn1cc(C2=C(c3nn(CCCO)c4ncccc34)C(=O)NC2=O)c2ccccc21,> 100,3.15,> 100,85.8,> 100,> 100,,,,,,,,,,,
Cn1cc(C2=C(c3nn(CCCn4cncn4)c4ncccc34)C(=O)NC2=O)c2ccccc21,> 100,2.2,> 100,> 100,> 100,> 100,,,,,,,,,,,
Cn1cc(C2=C(c3n[nH]c4ncccc34)C(=O)N(c3cccc4ccccc34)C2=O)c2ccccc21,> 100,> 10,> 100,> 100,> 100,> 100,,,,,,,,,,,
Cn1cc(C2=C(c3nn(CCCn4ccnc4)c4ncccc34)C(=O)N(c3ccccc3)C2=O)c2ccccc21,1.44,> 10,6.8,5.51,1.56,34.8,,,,,,,,,,,
Cn1cc(C2=C(c3nn(CCCN4CCOCC4)c4ncccc34)C(=O)NC2=O)c2ccccc21,> 100,5.95,> 100,> 100,> 100,> 100,,,,,,,,,,,
Cn1cc(C2=C(c3nn(CCn4ccnc4)c4ncccc34)C(=O)N(c3ccccc3)C2=O)c2ccccc21,8.77,> 10,> 100,26.4,43.1,> 100,,,,,,,,,,,
Cn1cc(C2=C(c3nn(CCCN4CCCCC4)c4ncccc34)C(=O)N(c3ccccc3)C2=O)c2ccccc21,12.3,> 10,5.6,3.79,20.6,3.05,Active,Active,Active,Active,Active,Active,Active,Active,Active,Active,Active
COc1ccc(N2C(=O)C(c3cn(C)c4ccccc34)=C(c3nn(CCCN4CCCCC4)c4ncccc34)C2=O)cc1,3.34,> 10,44,> 100,30.3,1.74,,,,,,,,,,,
Cn1cc(C2=C(c3nn(CCCN4CCCCC4)c4ncccc34)C(=O)N(c3ccc(Cl)cc3)C2=O)c2ccccc21,> 100,> 10,> 100,1.8,28.7,> 100,,,,,,,,,,,
Cn1cc(C2=C(c3nn(CCCn4cccc4)c4ncccc34)C(=O)NC2=O)c2ccccc21,> 100,1.1,> 100,21.6,> 100,> 100,,,,,,,,,,,
Cn1cc(C2=C(c3nn(CCCn4ccnc4)c4ncccc34)C(=O)NC2=O)c2ccccc21,> 100,0.9,> 100,13.8,> 100,> 100,,,,,,,,,,,
Cn1cc(C2=C(c3nn(CCCCn4ccnc4)c4ncccc34)C(=O)N(c3ccccc3)C2=O)c2ccccc21,7.54,> 10,47.3,5.03,21.7,1.76,,,,,,,,,,,
CN(C)CCCn1nc(C2=C(c3cn(C)c4ccccc34)C(=O)N(c3ccccc3)C2=O)c2cccnc21,5.84,> 10,14.1,1.7,13,31.2,,,,,,,,,,,
Cn1cc(C2=C(c3nn(CCCN4CCCCC4)c4ncccc34)C(=O)NC2=O)c2ccccc21,42.3,0.65,98,5.96,> 100,7.67,,,,,,,,,,,
Cn1cc(C2=C(c3nn(CCCN4CCCCC4)c4ncccc34)C(=O)N(c3ccccn3)C2=O)c2ccccc21,7.3,> 10,> 100,> 100,> 100,> 100,,,,,,,,,,,
O=C1NC(=O)C(c2c[nH]c3ccccc23)=C1c1c[nH]c2ccccc12 [RO-316233],83.5,0.35,53.8,17.5,56.6,> 100,,,,,,,,,,,
Cn1cc(C2=C(c3nn(CCCn4cncn4)c4ncccc34)C(=O)N(c3ccccc3)C2=O)c2ccccc21,> 100,> 10,> 100,> 100,> 100,> 100,,,,,,,,,,,
Cn1cc(C2=C(c3nn(CCCN4CCCCC4)c4ncccc34)C(=O)N(c3cccc4ccccc34)C2=O)c2ccccc21,1.83,> 10,13.4,3.18,2.82,0.22,,,,,,,,,,,
Cn1cc(C2=C(c3nn(CCCCn4ccnc4)c4ncccc34)C(=O)NC2=O)c2ccccc21,23.5,0.86,> 100,31.8,2.38,29.2,,,,,,,,,,,
CN1CCN(CCCn2nc(C3=C(c4cn(C)c5ccccc45)C(=O)NC3=O)c3cccnc32)CC1,> 100,1.86,> 100,46.7,> 100,> 100,,,,,,,,,,,
